# Screening results as filed in PubChem BioAssay.
# Only some compounds are listed: those with a hit (about 4.8% of all), similar ones and a draw of the others.
# Beta cell apopt: blocks beta cell apoptosis; 300,000 compounds, 0.8% hits; protection from apoptosis, % (no concentration beside the values); INS-1E cytokine-induced death, ATP luminescence, 48 h; percent of positive-control rescue, neutral wells zero;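 active means Every replicate reaches about 75%, or at least half do and their mean reaches it too, limit read from the data; inconclusive means At least half of replicates reach the limit but their mean does not; inactive means Under half of replicates reach the limit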;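 further: higher means more ATP so stronger rescue from cytokine killing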
# CSC inhib: blocks cancer stem cells | cancer stem cell-like cells viability, luminescence | inhibition, % at 7.5 µM | 300,000 compounds, 1.1% hits | AID 2717; in the data active means inhibition above about 75%; inconclusive means no clear call, values can overlap the other calls; tested in HMLE shEcad cells
# T cruzi inh: T. cruzi replication inhibition. T. cruzi beta-gal in NIH3T3, luminescence, 90 h. inhibition, % (no concentration beside the values). 300,000 compounds, 1.4% hits. AID 1885;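 active means mean inhibition across valid replicates above about 55%, limit read from the data; inconclusive means mean below that limit but half or more replicates reach it; inactive means mean below it, under half of replicates reach it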;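 further: signal also drops with host cell toxicity which is not excluded here; higher percent means less beta-gal luminescence so fewer parasites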
#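 Assay system: NIH/3T3 fibroblasts plus reporter T. cruzi. Amount: NIH/3T3 cells, 5,000 per well. Buffer or medium: DMEM, 2% fetal bovine serum. Doses: compound pinned at 50 nL/well, DMSO. Schedule: ≥90 h infection period, 3 h prior cell attachment. Signal: luminescent β-galactosidase signal after 60 min lysis. Read-out: parasite load inhibition, %.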
# Efflux pump mplx: blocks antifungal efflux pumps in multiplex yeast assay; AID 485275; 330,000 compounds, 0.44% hits; inhibition, % at 10 µM; S. cerevisiae Candida pump triplex, Nile Red efflux;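 active means plate passing quality check with inhibition over a set limit, or well fluorescence over plate mean plus 4 SD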;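 further: Nile Red retained in pooled yeast measured as flow cytometry median fluorescence; higher means more Nile Red kept so more efflux inhibition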
# WT yeast gro inh: growth inhibition of WT yeast, mitochondrial fusion screen; 190,000 compounds, 2.1% hits; AID 1362; mitochondrial fusion phenotypic screen, WT strain; inhibition, % at 10 µM; in the data active means inhibition above about 58%; tested in S. cerevisiae
# Mot1-301 SUMO: blocks SUMOylation pathway, rescuing yeast Mot1-301 growth | S. cerevisiae Mot1-301 growth rescue, ATP luminescence, 38.5C; percent above DMSO median, 100 means doubled | growth rescue, % at 18.8 µM | 320,000 compounds, 1% hits | AID 2716;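 active means every valid replicate shows activation above 250% relative to neutral control wells; inactive means the rest, any valid replicate at or below 250%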
# Hits are given with their value; - = inactive; ? = inconclusive; . = not tested or not shown; + = active, no number; ! = not confirmed by another sample.
SMILES,Beta cell apopt,CSC inhib,T cruzi inh,Efflux pump mplx,WT yeast gro inh,Mot1-301 SUMO
O=C(NCCc1c[nH]c2ccccc12)c1ccc([N+](=O)[O-])cc1,-,-,-,-,-,-
CCOc1ccc(N(C(C)C(=O)N2CCCCCC2)S(C)(=O)=O)cc1 (stereo unspecified),-,-,-,-,.,-
CC[n+]1c(C)sc2c3ccsc3ccc21,-,-,-,-,-,-
CCCCNC(=S)N1CCN(c2ccccc2Cl)CC1,-,-,-,-,65.6,-
CCOC(=O)c1cnc(N2CCN(C(=O)OCC)CC2)[nH]c1=O,-,-,-,-,-,-
CCOc1cc(CNCCO)cc(Br)c1OCc1ccc(Cl)cc1Cl,-,148,-,-,-,-
NNC(=O)c1sc2cc(C(F)(F)F)cnc2c1-c1cccnc1,-,-,-,-,-,-
Cc1nn(Cc2cccc(F)c2)c(C)c1NC(=O)c1ccc(COc2ccccc2Cl)cc1,-,101,57,-,-,-
CCOC1=C/C(=C/c2c(N)n3nc(S(=O)(=O)CC)sc3nc2=O)C=CC1=O,-,-,-,-,-,-
Cc1ccc(S(=O)(=O)Nc2ccccc2C(N)=O)cc1,-,-,-,-,-,-
CCN1CCN(CCNC(=O)c2ccc(/C=C3\Sc4ccccc4N(Cc4ccccc4F)C3=O)cc2)CC1,-,-,60,-,77,-
CCCCn1c(N)c(N(CC(C)C)C(=O)C2CCN(S(=O)(=O)c3ccc(OCC)cc3)CC2)c(=O)[nH]c1=O,-,-,-,-,.,-
Cc1ccc(C2CN(CCC(N)=O)C(=O)CO2)cc1 (stereo unspecified),-,-,.,-,.,-
CCOC(=O)c1c(C)n(C)c2ccc(OCC(O)CNCCc3ccccc3)cc12 (stereo unspecified),-,-,54.7,-,.,-
N/C(=N\OC(=O)c1ccc2ccccc2c1)c1ccccc1Cl,-,-,72,-,.,-
Cc1cccc(/C=C/C(=O)c2ccc([N+](=O)[O-])o2)c1,116.7,-,-,-,.,-
O=C1C=CC(=O)N1CCCCCCN1C(=O)C=CC1=O,-,102,.,-,92,-
COc1cc2c(cc1NC(=O)CN1C(=O)NC3(CCc4ccccc43)C1=O)oc1ccccc12 (stereo unspecified),-,-,-,-,66.0,-
COc1ccc2c(c1)CCc1c(C(=O)N3CC4(C)CC3CC(C)(C)C4)noc1-2 (stereo unspecified),-,95,-,-,73,-
CCN(CC)c1nc(SCCOC(=O)Nc2ccccc2)nc(N(CC)CC)n1,-,81,68,-,-,-
CCN1CCN(c2cc(C)c3cc(NC(=S)N4CCCCC4)ccc3n2)CC1,-,-,58,-,-,-
Nc1c(Cl)ncnc1N/N=C/c1ccccn1,119,102,.,-,-,-
CC1CCC(C(C)C)C(OC(=O)Cn2c(-c3ccc(Br)cc3)[n+](C)c3ccccc32)C1 (stereo unspecified),106,-,63!,-,66!,-
O=c1[nH]sc2ccccc12,.,.,63,.,-,.
COC(=O)c1c(NC(=O)Cc2cccs2)sc2c1CCC(C)C2 (stereo unspecified),-,80,-,-,-,-
SMILES,Beta cell apopt,CSC inhib,T cruzi inh,Efflux pump mplx,WT yeast gro inh,Mot1-301 SUMO
CCOc1ccc(S(=O)(=O)N2CCC(C(=O)NC3CCCCC3)CC2)cc1,-,-,-,-,.,-
CCOC(=O)C1CCN(C(=O)CN2C(=O)COc3ccc(C(C)(C)C)cc32)CC1,-,-,-,-,.,-
COc1cccc(OCCNC(=O)c2cccc(OC)c2)c1,-,-,-,-,-,-
Cc1ccc2nc(-c3ccncc3)c(NC3CCCCC3)n2c1,-,-,60,-,-,-
CCOC(=O)c1c(C)n(C)c2ccc(OCC(O)CN3CCN(C)CC3)cc12 (stereo unspecified),-,-,-,-,-,-
NS(=O)(=O)c1cnccc1Nc1ccc(Cl)c(Cl)c1,-,-,-,-,-,-
FC(F)(F)c1cccc(Sc2cc(C(F)(F)F)nc(-c3ccccn3)n2)c1,-,-,-,-,-,-
COc1cc(NC(=O)C2=C(N3CCOCC3)/C(=C\c3ccc(N(C)C)cc3)CCC2)cc(OC)c1OC,-,87.1,-,-,-,-
O=C(O)c1ccccc1C(=O)NNc1ccc(Cl)cc1,-,91.1,-,-,72.0,-
Cc1cc([N+](=O)[O-])nn1CC(=O)N/N=C/c1ccccc1Br,-,-,-,-,.,-
COc1cc(/C=N/N(c2ccccc2)c2ccccc2)ccc1O,-,99,-,-,.,-
